Screening data from PubChem.
This is a sample that favours compounds with a hit; in the whole collection about 2.9% have one here.
SENP1 FRET inh = blocks the human SENP1 SUMO protease catalytic domain. inhibition, % at 10 µM. recombinant SENP1 catalytic domain, CyPet-SUMO1-YPet FRET cleavage. actives 0.21% (n = 360,000). Q9P0U3. AID 624204;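 active = inhibition at least 30% at 10 µM, raw YFP signal under a set limit, fluorescence ratio 0.5 to 1.5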;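 note: 0% = enzyme with DMSO and 100% = no enzyme wells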
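Test system: hSENP1 catalytic domain, recombinant; Amount: 20 pM final SENP1 enzyme; Medium: Tris pH 8 buffer plus EDTA, NaCl, BME, BSA, NP40, catalase; Schedule: 50 min enzyme reaction, room temperature, light-protected; Technique: FRET fluorescence in CFP and YFP emission channels; Controls: no-enzyme wells low, DMSO-plus-enzyme wells high control.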
SENP7 block = inhibitors of human SENP7 protease. Q9BQF6. recombinant SENP7, Z-RLRGG-aminoluciferin luminescence, 40 min. inhibition, % at 5 µM. actives 1.5% (n = 330,000). AID 434973;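 active = inhibition above about 50% at the single test dose, limit read from the data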;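 note: plate controls were DMSO with enzyme for no effect and no enzyme buffer wells for full effect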
Target sequence (Q9BQF6 706-1050 limits assumed): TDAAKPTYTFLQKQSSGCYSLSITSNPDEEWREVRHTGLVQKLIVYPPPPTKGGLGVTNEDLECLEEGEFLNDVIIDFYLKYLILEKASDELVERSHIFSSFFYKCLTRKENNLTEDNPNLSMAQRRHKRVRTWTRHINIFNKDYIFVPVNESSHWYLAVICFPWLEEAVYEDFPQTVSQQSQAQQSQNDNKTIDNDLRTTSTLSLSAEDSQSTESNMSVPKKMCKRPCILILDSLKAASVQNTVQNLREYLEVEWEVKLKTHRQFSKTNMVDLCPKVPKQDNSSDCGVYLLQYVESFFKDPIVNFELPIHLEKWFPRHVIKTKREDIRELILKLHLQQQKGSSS
SENP6 inh = inhibitors of human SENP6 protease; Q9GZR1; Recombinant SENP6 catalytic domain, aminoluciferin luminescence; inhibition, % at 10 µM; actives 1.8% (n = 330,000); AID 2599;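 active = inhibition above about 50% at the single tested dose, limit read from the data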;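 note: plate controls were DMSO wells with enzyme for no effect and DMSO wells lacking enzyme for full effect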
HSP90 inh = blocks HSP90-mediated luciferase refolding in reticulocyte lysate; Rabbit reticulocyte lysate, luciferase refolding luminescence, 3 h; inhibition, % at 5.6 µM; actives 0.91% (n = 290,000);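 active = inhibition above the screen-wide mean plus 3 SD, computed separately per campaign, cut at about 16% in these data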;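 note: 0% = DMSO wells and 100% = 60 µM geldanamycin wells; inhibitors lower the luminescence because luciferase stays unfolded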
SENP8 block-1 = inhibitors of human SENP8 protease; inhibition, % at 20 µM; recombinant SENP8, Nedd8 substrate fluorescence; actives 0.64% (n = 360,000); AID 602440; in the data active = inhibition mostly above about 40%, no sharp cut-off; inactive = mostly below about 27%
SENP8 block-2 = inhibitors of human SENP8 protease; purified SENP8, Z-RLRGG-aminoluciferin cleavage, luminescence; actives 1.2% (n = 330,000); Q96LD8; AID 2540; inhibition, % at 10 µM; in the data active = inhibition above about 50%
SENP8 conf = human SENP8 inhibition, confirmed; Recombinant SENP8, Z-RLRGG-aminoluciferin luminescence, 60 min; actives 40% (n = 6,200); AID 488912; inhibition, % at 12.5 µM; shares compounds with SENP7 block;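 active = mean inhibition across replicates above about 50%, limit read from the data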
SENP6 confirm = confirmation of human SENP6 protease inhibitors; shares compounds with SENP7 block; recombinant SENP6, Z-RLRGG-aminoluciferin luminescence; inhibition, % at 12.5 µM; actives 58% (n = 6,200); AID 488915
SENP7 confirm = confirmation of human SENP7 protease inhibitors | shares compounds with SENP7 block | recombinant SENP7, Z-RLRGG-aminoluciferin luminescence, 40 min | inhibition, % at 12.5 µM | actives 69% (n = 6,200)
Casp3 select = caspase-3 inhibition (SENP selectivity assay); actives 60% (n = 6,200); purified caspase-3, Z-DEVD-aminoluciferin luminescence, 60 min; shares compounds with SENP7 block; inhibition, % at 12.5 µM;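 active = mean inhibition above about 50%, limit read from the data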;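 note: plate controls were enzyme with DMSO for no effect and wells without caspase-3 for full effect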
Luc interf = counter-screen for SENP inhibitors: luminescence interference; shares compounds with SENP7 block; Pre-incubated SENP8/Z-RLRGG-aminoluciferin, luciferase luminescence interference; inhibition, % at 12.5 µM; actives 39% (n = 6,200);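 active = mean inhibition above about 50% when retested at one dose, limit read from the data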;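 note: plate controls were DMSO wells with completed reaction for no effect and substrate without enzyme for full effect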
Starred values were filed as active, the others as inactive; i = inactive; / = no result given.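 Rule for the calls, unless noted: active = mean inhibition above about 50% in the one-dose retest (limit read from the data); inactive = the rest.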

SMILES | SENP1 FRET inh | SENP7 block | SENP6 inh | HSP90 inh | SENP8 block-1 | SENP8 block-2 | SENP8 conf | SENP6 confirm | SENP7 confirm | Casp3 select | Luc interf
Oc1cccc2c(NC(=S)Nc3ccc(OC(F)F)cc3)cccc12 | -42 | 49 | 94* | 1 | -190 | 80* | -4 | 15 | 2 | 5 | 15
O=C1c2ccccc2C(=O)C1c1ccc(Br)cc1 | 2 | 1 | 94* | -2 | 8 | 93* | 96* | 94* | 100* | 89* | 95*
COc1ccc(C[C@H]2CN3C(=NC[C@H]3Cc3ccccc3)N2CCNC(=O)c2ccc(C)c(Br)c2)cc1 | -1 | -12 | -20 | / | 22 | -16 | / | / | / | / | /
O=C1NC[C@H](Cc2ccccc2)N(C[C@H]2CCCN2C[C@H](Cc2ccccc2)N2C[C@H](Cc3ccc(O)cc3)N(CCc3ccccc3)C(=O)C2=O)C1=O | 1 | / | / | / | 10 | / | / | / | / | / | /
Cc1nc(NC(=O)c2ccccc2O)sc1C | 1 | 54* | 49 | 4 | -170 | 34 | -21 | 39 | 38 | 7 | -4
COc1cc(/C=C2\SC(=S)N(NS(=O)(=O)c3ccc(C)cc3)C2=O)cc(OC)c1OC | 3 | 4 | -4 | 1 | 28 | -2 | / | / | / | / | /
COc1cccc(OCc2nc3c4cnn(-c5ccccc5)c4ncn3n2)c1 | 2 | 73* | -22 | -1 | -96 | 6 | -8 | 1 | 12 | 21 | 4
CCOc1ccc(NCCC(O)c2ccc(F)cc2)cc1 (stereo not drawn) | 3 | -8 | -28 | -2 | 6 | 5 | / | / | / | / | /
Cc1ccn2c(C(=O)c3ccc(Cl)cc3)cnc2c1 | -1 | 52* | 70* | 22* | -24 | 31 | 28 | 34 | 70* | 62* | 48
COc1ccc(-c2cc3cccc(OC)c3oc2=O)cc1 | 7 | 87* | 81* | 14 | -293 | 80* | 89* | 90* | 99* | 88* | 76*
COc1cc2c(cc1OC)[C@@H](NC(=O)COc1ccccc1)[C@H](OCc1ccccc1)C2 | 0 | 11 | / | / | 4 | / | / | / | / | / | /
Nc1ccc(-c2nc3cc(N)ccc3o2)cc1 | -10 | 41 | 52* | 10 | -469 | 17 | 43 | 34 | 77* | 67* | 52*
Cc1ccc(C(=O)N2CCc3ccccc32)cc1 | 4 | 0 | 11 | 0 | 12 | 0 | / | / | / | / | /
Cc1cccc2nc(CNC(=O)C3CCC(=O)N(Cc4ccccc4F)C3)cn12 (stereo not drawn) | -4 | -2 | 1 | -2 | -9 | -1 | / | / | / | / | /
O=C(c1cccc(Br)c1)c1coc2ccc(O)cc12 | 1 | 72* | 86* | / | 18 | 84* | 56* | 73* | 95* | 51* | 24
c1cncc(-c2nc(-c3ccc4c(c3)OCO4)cs2)c1 | -2 | 69* | 73* | -5 | -104 | 50 | 44 | 69* | 87* | 61* | 13
CCOC(=O)C1=CN(Cc2ccco2)S(=O)(=O)NC1c1ccc(F)c(Cl)c1 (stereo not drawn) | -3 | 5 | / | / | 1 | / | / | / | / | / | /
C[C@@H]1CN([C@H](C)CO)C(=O)CCCn2nncc2CO[C@H]1CN(C)C(=O)c1ccc(N2CCN(C)CC2)cc1 | -2 | / | / | / | 7 | / | / | / | / | / | /
O=[N+]([O-])c1ccc(C[n+]2cccc3ccccc32)cc1 | 2 | 3 | 0 | 3 | 14 | 2 | / | / | / | / | /
CCOc1ccc(OCCC(=O)N(CCOC)c2c(N)n(Cc3ccccc3)c(=O)[nH]c2=O)cc1 | -1 | / | / | / | 0 | / | / | / | / | / | /
O=C(O)c1cccc(S(=O)(=O)NCC2COc3ccccc3O2)c1 (stereo not drawn) | 1 | -7 | -4 | / | 0 | -3 | / | / | / | / | /
